Assay results reported in ChEMBL document CHEMBL4699460, “Integrating DNA-encoded chemical libraries with virtual combinatorial library screening: Optimizing a PARP10 inhibitor” (Bioorg Med Chem Lett, 2020).

Key:
[1] = target: T1, Protein mono-ADP-ribosyltransferase PARP10 (Homo sapiens, UniProt Q53GL7); test: (§1) Inhibition of N-terminal FLAG-tagged and C-terminal strep-tagged human PARP10 (805 to 1025 residues) expressed in baculovirus infected Sf9 cells assessed as reduction in NAD+-dependent ADP ribosylation using histone as substrate incubated for 1 hr in presence of biotinylated NAD+ and activated DNA by chemiluminescence based microplate reader assay
T1 sequence (Q53GL7 whole entry): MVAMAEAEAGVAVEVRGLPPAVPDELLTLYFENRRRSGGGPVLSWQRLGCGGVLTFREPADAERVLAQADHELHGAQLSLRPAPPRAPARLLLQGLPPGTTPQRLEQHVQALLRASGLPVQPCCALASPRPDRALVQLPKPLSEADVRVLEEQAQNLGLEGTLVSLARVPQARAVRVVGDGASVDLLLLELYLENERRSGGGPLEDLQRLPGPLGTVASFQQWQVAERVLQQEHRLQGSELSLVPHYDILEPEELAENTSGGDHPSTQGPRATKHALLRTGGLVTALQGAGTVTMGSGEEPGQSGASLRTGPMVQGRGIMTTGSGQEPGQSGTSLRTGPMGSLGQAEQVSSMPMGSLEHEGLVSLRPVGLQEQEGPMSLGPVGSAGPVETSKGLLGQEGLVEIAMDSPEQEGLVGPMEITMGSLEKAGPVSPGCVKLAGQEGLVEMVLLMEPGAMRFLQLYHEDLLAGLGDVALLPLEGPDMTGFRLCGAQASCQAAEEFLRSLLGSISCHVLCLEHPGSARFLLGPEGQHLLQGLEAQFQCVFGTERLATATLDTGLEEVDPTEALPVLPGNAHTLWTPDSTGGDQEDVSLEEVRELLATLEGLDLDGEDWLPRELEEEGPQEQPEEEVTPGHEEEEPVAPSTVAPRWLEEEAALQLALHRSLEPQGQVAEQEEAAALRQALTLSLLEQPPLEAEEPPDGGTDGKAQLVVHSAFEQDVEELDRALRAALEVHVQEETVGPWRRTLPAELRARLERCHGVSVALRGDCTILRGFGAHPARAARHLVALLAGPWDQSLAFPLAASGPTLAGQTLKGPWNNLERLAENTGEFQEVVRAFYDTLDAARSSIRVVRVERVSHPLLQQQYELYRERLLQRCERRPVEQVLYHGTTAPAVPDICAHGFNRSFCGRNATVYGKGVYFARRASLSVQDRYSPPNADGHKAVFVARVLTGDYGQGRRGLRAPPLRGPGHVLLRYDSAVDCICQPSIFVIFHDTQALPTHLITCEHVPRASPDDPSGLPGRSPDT
Summary of the method: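 The IC50 was derived from a concentration-dependent inhibition curve for PARP10 in the histone ADP-ribosylation assay.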

[2] = target: T2, Protein mono-ADP-ribosyltransferase TIPARP (Homo sapiens) (UniProt Q7Z3E1); test: as §1, with “FLAG-tagged” for “FLAG-tagged and C-terminal strep-tagged”, “PARP7 (400” for “PARP10 (805”, “657” for “1025”, “substrate at 10 uM” for “substrate”, “assay relative to control” for “assay”
T2 sequence (whole entry): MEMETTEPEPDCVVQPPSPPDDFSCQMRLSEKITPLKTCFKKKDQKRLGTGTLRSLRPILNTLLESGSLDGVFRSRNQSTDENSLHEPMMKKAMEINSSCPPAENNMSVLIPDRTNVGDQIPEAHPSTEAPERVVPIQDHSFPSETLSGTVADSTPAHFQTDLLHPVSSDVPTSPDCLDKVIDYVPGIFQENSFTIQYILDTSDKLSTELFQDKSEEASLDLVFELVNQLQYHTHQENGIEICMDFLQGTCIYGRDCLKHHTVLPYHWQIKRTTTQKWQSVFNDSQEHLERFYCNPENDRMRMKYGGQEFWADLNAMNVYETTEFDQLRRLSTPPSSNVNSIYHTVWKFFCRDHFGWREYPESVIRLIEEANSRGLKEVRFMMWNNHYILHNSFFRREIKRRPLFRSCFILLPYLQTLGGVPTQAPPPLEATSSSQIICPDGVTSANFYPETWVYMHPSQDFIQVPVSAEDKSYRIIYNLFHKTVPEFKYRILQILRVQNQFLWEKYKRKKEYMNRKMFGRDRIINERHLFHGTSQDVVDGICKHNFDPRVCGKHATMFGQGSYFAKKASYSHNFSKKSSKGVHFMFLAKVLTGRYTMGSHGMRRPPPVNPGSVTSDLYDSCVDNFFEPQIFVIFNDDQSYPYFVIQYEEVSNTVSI

[3] = target: T3, Protein mono-ADP-ribosyltransferase PARP12 (Homo sapiens) (UniProt Q9H0J9); test: Inhibition of N-terminal His-GST tagged human PARP12 (500 to 701 residues) expressed in baculovirus infected Sf9 cells assessed as reduction in NAD+-dependent ADP ribosylation using histone as substrate at 10 uM incubated for 1 hr in presence of biotinylated NAD+ and activated DNA by chemiluminescence based microplate reader assay relative to control
T3 sequence (whole entry): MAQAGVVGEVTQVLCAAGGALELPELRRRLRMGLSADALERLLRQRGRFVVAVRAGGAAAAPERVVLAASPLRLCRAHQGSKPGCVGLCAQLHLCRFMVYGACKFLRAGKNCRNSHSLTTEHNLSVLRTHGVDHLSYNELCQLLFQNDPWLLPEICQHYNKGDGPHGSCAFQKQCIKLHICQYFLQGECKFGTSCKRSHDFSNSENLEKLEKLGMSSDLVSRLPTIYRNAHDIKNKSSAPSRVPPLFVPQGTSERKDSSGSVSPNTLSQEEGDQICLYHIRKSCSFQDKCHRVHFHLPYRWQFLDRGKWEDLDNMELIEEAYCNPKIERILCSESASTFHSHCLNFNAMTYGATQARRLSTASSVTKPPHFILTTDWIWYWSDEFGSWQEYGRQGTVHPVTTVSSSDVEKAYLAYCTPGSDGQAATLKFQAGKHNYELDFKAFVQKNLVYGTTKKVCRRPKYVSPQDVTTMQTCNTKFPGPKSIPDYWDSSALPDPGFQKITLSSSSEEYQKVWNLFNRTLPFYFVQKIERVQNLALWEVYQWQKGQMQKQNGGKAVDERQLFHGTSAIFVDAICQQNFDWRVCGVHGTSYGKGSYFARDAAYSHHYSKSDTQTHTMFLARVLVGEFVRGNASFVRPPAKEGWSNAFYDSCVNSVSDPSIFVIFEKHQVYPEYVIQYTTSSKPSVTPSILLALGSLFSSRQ

| IC50 [1] | inhibition [2] | inhibition [3] | SMILES |
| --- | --- | --- | --- |
| 6 µM | < 25% | < 25% | CNC(=O)[C@H](CNC(=O)CCc1nc2ccccc2[nH]c1=O)NC(=O)c1ccc2c(c1)CCCC2=O |
| 3.9 µM | > 50% | 16% | CC1(CNC(=O)COc2cccc3c2CCCC3=O)CCN(C(=O)CCc2nc3ccccc3[nH]c2=O)CC1 |
